Assay results as given in the RNAGym collection of RNA variant scans (doi:10.1126/science.aae0568).
This sample holds only a part of the variants without activity.

B1: tRNA (parent)
chain: GUUCCGUUGGCGUAAUGGUAACGCGUCUCCCUCCUAAGGAGAAGACUGCGGGUUCGAGUCCCGUACGGAACG

Variants of: B1
Assay: yeast fitness relative to wild type (ratio to wild type); higher = fitter; tRNA-Arg(CCU), competitive growth, 37 C, YPD
How it was run: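 For this measurement, the tRNA-Arg(CCU) gene was varied by chemical synthesis at a 3% per-site mutation rate across 69 sites, and each variant was placed at the native genomic locus in Saccharomyces cerevisiae. The pooled strains went through a 24-hour competition in YPD at 37°C in six parallel replicates, with amplicons from start and end populations read by 100-nucleotide paired-end sequencing. Darwinian fitness relative to wild type followed from the change in each genotype's frequency. Genotypes needed ≥ 100 starting reads, and estimates < 0.5 were set to 0.5.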

Variant	yeast fitness
U53A G67A	0.686
U53A U59A	0.664
U53C A69C	0.881
U53C C66U	0.814
U53G A65U	0.635
U53G C66U	0.604
U53G G56C G67C	0.605
U53G U59C C66U	≤ 0.5
U54A C61G	0.63
U54A C61G A65U	≤ 0.5
U54C A70U	0.869
U54C C62U	0.815
U54C C66U	0.767
U54C C66U A69U	0.62
U54C G56A	0.788
U54C G58A	0.834
U54C G68A	0.937
U54C U64C	0.758
U54G A65C	0.606
U54G A69U	0.648
U54G A70U	0.678
U54G G63C	≤ 0.5
C55A A57C C66U	≤ 0.5
C55A A65C	0.603

Variant	yeast fitness
C55A A70U	0.658
C55A C62G	0.543
C55A G63C	0.603
C55A G68C	0.674
C55A U64C	0.623
C55G A57C C61A C66U	0.544
C55G A57U	0.633
C55G A65C G67A	≤ 0.5
C55G A69G	0.627
C55G A69U	0.636
C55G C60A	0.536
C55G C61U	0.743
C55G G56A	0.628
C55G G68C	0.624
C55G U59A A70G	0.731
C55U A57U	0.634
C55U A65U	0.794
C55U A69C	0.762
C55U C61A G68A	≤ 0.5
C55U C61G C62G	0.629
C55U C61U	0.75
C55U C62G	0.739
C55U C66A	0.656
C55U G58A	0.642

Variant	yeast fitness
C55U G58A U59C C62U	≤ 0.5
C55U G67C	0.677
C55U U64A C66A	≤ 0.5
C55U U64C	0.873
G56A A57C	0.699
G56A A57G	0.905
G56A A65U	0.978
G56A A69C A70U	0.825
G56A A69U	1.01
G56A A70U	0.918
G56A C60G	0.681
G56A G58A G67C	0.679
G56A G67U	0.99
G56A G68C	0.838
G56A U59C A65C	0.738
G56C A57C C61G	≤ 0.5
G56C A57U G58A	≤ 0.5
G56C A65G A70U	0.587
G56C A69C A70U	0.605
G56C A69U A70U	≤ 0.5
G56C C61U	0.747
G56C G58A	0.607
G56C G58C	0.563
G56U A69C	0.717

Variant	yeast fitness
A57C	0.62
A57C A65C A70C	0.571
A57C A70G	0.664
A57C C60A	≤ 0.5
A57C C60U A69C	≤ 0.5
A57C C61G A69C	≤ 0.5
A57C G67C	0.707
A57C U64G	0.512
A57C U64G C66U	≤ 0.5
A57G	0.998
A57G A65G	1.02
A57G A65G C66U	0.65
A57G A69G A70G	0.704
A57G A70G	0.889
A57G C60U G68C	0.527
A57G C66U	0.816
A57G U59C A69U	0.748
A57G U64C A65C	0.506
A57U	0.731
A57U A65C C66G	≤ 0.5
A57U A65G	0.753
A57U A69G	0.665
A57U A70U	0.69
A57U C62A	0.629

Variant	yeast fitness
A57U G68C	0.652
A57U U59A A65C	≤ 0.5
G58A A69U	0.986
G58A A70U	0.955
G58A C62U A69C	1.1
G58A C66U G67U	0.543
G58A G67C	0.988
G58A G68C	1.01
G58C A69U	0.846
G58C C61A A65U	≤ 0.5
G58C C61A A69U	0.55
G58C C62G	0.755
G58C C66U	0.982
G58C G63A	0.873
G58C G67A	0.807
G58C G67C	1.17
U59A	0.973
U59A A65U	0.636
U59A A70C	0.741
U59A C60U	0.74
U59A C66A	0.63
U59A G63A	0.872
U59C	1
U59C A70G	1.01

Variant	yeast fitness
U59C G68A	0.817
U59G	1.01
U59G C60G	0.638
U59G C60U	0.63
U59G C66A	0.62
U59G G63C	0.639
C60A A69G	0.56
C60A G67C	0.654
C60A G68C	0.734
C60A U64A	0.561
C60G C66G A70C	≤ 0.5
C60G G67A	0.584
C60G G68A	0.695
C60U A69C	0.713
C60U A69G	0.572
C60U C61G	0.643
C60U C62G A70G	0.521
C61A A65U	0.604
C61A C62U A65U A69C	0.52
C61A G67C	0.664
C61A G68A	0.716
C61G A69U	0.635
C61G C62U	0.613
C61G C66G	0.625

Variant	yeast fitness
C61G G63A A70U	0.562
C61G G63C G68A	≤ 0.5
C61G G67U	0.61
C61U A65U	0.724
C61U A69C	0.882
C61U A69U A70U	0.678
C61U G68A	0.711
C61U G68C	0.68
C61U G68U	0.639
C62A A65U	0.772
C62A A70C	0.955
C62A C66G	0.718
C62A C66U	0.694
C62G A65U	0.75
C62G G63A	0.796
C62G G67C	0.614
C62U A65C A70C	0.619
C62U A65U G67A	0.532
C62U A70G	0.997
C62U C66U	1.06
C62U G63C U64C	0.789
C62U G67C	0.917
C62U U64C	1.02
